Platelet DG rel = modulates dense granule release in human platelets; actives 0.22% (n = 300,000); inhibition, %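 (compounds screened at 7.5 µM in platelet-rich plasma)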; human platelet-rich plasma, SFLLRN dense granule ATP release, luminescence; AID 1663;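 active means mean replicate score, as percent of positive control, at or above 50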
TRAIL sens C8 = sensitizes caspase-8 expressing cells to TRAIL; actives 1% (n = 360,000); NB7+C8 cells + TRAIL, ATPlite viability luminescence; inhibition (viability loss, TRAIL sensitization), % at 10 µM;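 active means compounds causing at least 50% loss of cell viability in the single-dose screen, relative to plate controls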
PPC-1+TRAIL kill = compounds killing PPC-1 cancer cells with TRAIL present (potentiator screen, no TRAIL-free arm). PPC-1 cells + TRAIL, ATPLite viability luminescence. actives 0.41% (n = 220,000). AID 1443. cell killing (% activity), % at 4 µM or 5 µM;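 active means cell killing above 50% in the first pass at 4 µM, then a duplicate retest at 5 µM averaging 50% or more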;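 further: plate controls were cells with TRAIL plus DMSO for no effect and medium-only wells lacking cells for full effect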
FLuc act counter = firefly luciferase counter-screen for stimulation assays; P08659; ATPlite luciferase biochemical, luminescence, 10 min; 0 = ATP-free wells, 1 = DMSO control; activation factor at 10 µM; 200,000 tested, under 10 active; AID 1027;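 active means luciferase activation factor, scaled between plate controls, of at least 2 with compound at 10 µM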
Target sequence (P08659 whole entry, looked up): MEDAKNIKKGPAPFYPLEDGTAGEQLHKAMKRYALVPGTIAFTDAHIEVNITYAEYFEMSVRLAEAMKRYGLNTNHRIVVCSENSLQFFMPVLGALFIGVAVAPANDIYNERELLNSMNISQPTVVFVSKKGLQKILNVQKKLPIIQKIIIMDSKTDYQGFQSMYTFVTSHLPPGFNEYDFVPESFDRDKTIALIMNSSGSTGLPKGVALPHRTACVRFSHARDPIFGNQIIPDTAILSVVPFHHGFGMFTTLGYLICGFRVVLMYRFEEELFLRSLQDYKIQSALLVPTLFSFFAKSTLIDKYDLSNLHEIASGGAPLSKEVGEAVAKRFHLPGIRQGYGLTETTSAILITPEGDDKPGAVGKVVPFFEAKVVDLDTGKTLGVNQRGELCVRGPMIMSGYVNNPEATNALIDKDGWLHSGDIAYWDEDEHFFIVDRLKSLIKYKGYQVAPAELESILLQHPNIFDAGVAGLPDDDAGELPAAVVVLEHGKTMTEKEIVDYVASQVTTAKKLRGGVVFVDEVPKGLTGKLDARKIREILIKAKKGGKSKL
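Material: Luciferase/luciferin reagent mix | Doses: Test compounds dosed from 2 mM stocks in 100% DMSO | Timing: 10 min incubation after luciferase reagent addition, room temperature | Measured by: Luminescence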
FLuc inh counter = counter-screen for luciferase assay inhibitors: firefly luciferase inhibition | P08659 | ATPLite firefly luciferase biochemical luminescence, 10 min | inhibition, % at 10 µM | actives 1.5% (n = 200,000);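 active means inhibition above about 50% when tested at 10 µM, limit read from the data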
* marks the source's active call; other numbers are inactive results; . = not tested or not shown. In the library only some 1.6% were active in any assay of this set; here they are far more common.

SMILES	Platelet DG rel	TRAIL sens C8	PPC-1+TRAIL kill	FLuc act counter	FLuc inh counter
Cc1ccnc2nc(C(=O)Nc3ccc4c(c3)OCO4)nn12	21.3	26.2	32.2	0.5	50.7*
CCN1C(=O)c2ccc(C(=O)Nc3ncc(C)s3)cc2C1=O	6.0	-1.2	18.3	0.1	86.0*
CCOc1ccc2nc(NC(=O)c3ccc(C)o3)sc2c1	61.0*	57.9*	.	.	.
Cc1ccc(/C=C(\C#N)C(=O)NCC2CCCO2)o1 (stereo not drawn)	14.9	-9.6	-4.7	1	-1.3
Cc1ccc(S(=O)(=O)CC(=O)c2ccccc2)cc1	5.4	-2.7	6.0	1	-2.5
COc1ccccc1NC(=O)Nc1ccc(C(=O)N2CCCCC2)cc1	92.2*	16.5	6.4	.	.
COCCNC(=O)/C(C#N)=C/c1cc(C)n(-c2ccc(C)cc2)c1C	-0.8	62.1*	47.9	0.3	72.4*
Cc1ccccc1NC(=O)N1c2ccccc2CC1C (stereo not drawn)	5.7	2.1	8.1	1	-0.1
COc1ccccc1NC(=O)NC1(C(=O)N2CCCCCC2)CCCCC1	52.6*	-2.3	31.3	1	-3.9
O=C(Nc1ncnc2c1C(c1ccccc1)c1c(ccc3ccccc13)O2)c1ccccc1 (stereo not drawn)	.	58.9*	.	.	.
CC1(C)CC(=O)C=C(c2ccc(-c3cccc4c3sc3ccccc34)cc2)C1=O	.	16.7	.	.	.
Cc1cc(NC2=CC(=O)C(=O)c3ccccc32)no1	.	72.2*	.	.	.
O=C(CCl)Nc1ccc(-c2ccccc2)cc1	-1.8	57.1*	25.6	1.1	-7.0
CCCCn1nnnc1C(c1ccccc1)N1CCN(c2cccc(C)c2C)CC1 (stereo not drawn)	.	-3.2	.	.	.
CCc1ccc(NC(=S)N2CCCCCCC2)cc1	5.1	34.6	-1.8	0.5	54.3*
Cc1ccc(S(=O)(=O)N2CCC(C(=O)NCCc3ccc(S(N)(=O)=O)cc3)CC2)cc1	-2.4	-5.7	53.4*	1.1	-5.2
Nc1nc(=O)n(C2CCC(CO)O2)cc1F (stereo not drawn)	.	-2.3	.	.	.
Cc1ccc(C(=O)Nc2nc3ccccc3c(=O)s2)cc1	-9.5	61.0*	39.5	0.2	79.6*
COc1cccc2sc(N(C)c3ccccc3)nc12	12.8	60.0*	39.1	0.1	85.4*
CCc1cc2c(=O)c(-c3cnn(-c4ccccc4)c3)c(C)oc2cc1OCC(=O)Nc1ccc(F)c(F)c1	0.7	51.8*	15.4	1.1	-6.6
COc1ccc(NC(=O)c2ccc(OC(F)F)cc2)cc1Cl	64.0*	42.0	36.8	0.5	51.6*
O=C(CSc1nnc(Cc2ccccc2)o1)c1ccccc1	-7.8	0.7	.	1	-3.7
O=C(NCC1CCCCC1)c1cc(-c2cc(F)ccc2OCC2CCCO2)n[nH]1 (stereo not drawn)	.	14.8	.	.	.
COc1cc2ccccc2cc1C(=O)Nc1sc2c(c1C(N)=O)CCN(C(C)C)C2	-11.2	82.7*	.	.	.
O=S(=O)(c1ccccc1)n1cc(-c2cccc3nccn23)c2ccccc21	.	1.8	.	.	.
SMILES	Platelet DG rel	TRAIL sens C8	PPC-1+TRAIL kill	FLuc act counter	FLuc inh counter
COc1ccc(N=C2S/C(=C\c3ccc(Cl)c([N+](=O)[O-])c3)C(=O)N2CCN(C)C)cc1	1.1	80.4*	.	.	.
COc1ccc(CNC(=O)Nc2nnc([C@@H]3C[C@H](O)[C@@H](CO)O3)s2)cc1	.	-6.6	.	.	.
Cc1cc(/C=C(/C#N)C(=O)Nc2ccccc2)c(C)n1-c1cccnc1	-2.6	37.8	26.9	0.5	50.3*
COC(=O)C(C)N1C(=O)S/C(=C/c2cc(C)n(C(C)C)c2C)C1=O (stereo not drawn)	-0.2	40.5	27.9	0.5	51.2*
CCCCN(CCCNC(=O)c1ccc2c(c1)NC(=O)CN2C)c1ccccc1	.	28.1	.	.	.
O=C(Nc1cccc(F)c1)Nc1nnc([C@@H]2O[C@H](CO)[C@@H](O)[C@H]2O)s1	.	-4.3	.	.	.
OC[C@H]1O[C@@H](c2nc(-c3ccc(Br)cc3)no2)C[C@@H]1O	.	-10.8	.	.	.
O=C(C[C@H]1CC[C@H](NC(=O)Nc2ccccc2F)[C@@H](CO)O1)NCc1ccc(-c2ccccc2)cc1	.	-5.8	.	.	.
CC(C)Oc1ccc(-c2cc(C(=O)NCCN3CCOCC3)c3ccccc3n2)cc1	8.6	43.3	48.6	0.3	65.0*
CCCCN1C(=O)C(=O)NC[C@@H]1CC1CCCCC1	.	1.0	.	.	.
O=C(Nc1ccc(Cl)cc1)Nc1cccc(C(=O)O)c1	7.2	64.9*	27.3	0.2	76.3*
COc1ccc(C(=O)Nc2ccc3ccccc3c2)cc1	38.8	68.5*	.	.	.
N/C(=N\OC(=O)c1cccc2ccccc12)c1ccc(Br)cc1	2.6	2.4	33.8	1	0.0
O=C(/C=C/N1CCOCC1)c1coc2ccccc12	-0.1	23.4	17.3	0.5	54.1*
CCC(C)CN1C(=O)CN(S(C)(=O)=O)CC1(C)C(=O)Nc1c(C)cccc1C (stereo not drawn)	.	-1.0	.	.	.
Clc1ccc(-c2cnn3c(-c4ccncc4)ccnc23)cc1	-1.7	24.7	42.5	0.3	67.9*
Cc1nn(-c2ccccc2)c(Cl)c1/C=N/NC(=O)OC(C)(C)C	-1.4	39.3	0.5	0.9	9.6
COCc1cc(C)nc2sc(C(=O)Nc3nccs3)c(N)c12	-9.8	-14.2	-24.3	0.9	5.6
